In ChEMBL document CHEMBL4229344 (Eur J Med Chem, 2018):
Activity calls are given as the source filed them. The rule behind the calls is not given here.

Experiments:
[1] = tested on: Epidermal growth factor receptor (Homo sapiens), P00533 [UNDEFINED MUTATION]; experiment: Binding affinity to human partial length EGFR L747-S752del/P753S mutant expressed in bacterial expression system assessed as residual binding level at 1 uM by Kinomescan method relative to control
Method in brief: (§1)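 Kinome-wide single-concentration binding screen (KINOMEscan) at 1 μM against a panel of 468 purified kinases and mutants. Read-out is relative binding of each kinase compared with control. Selectivity across the panel was summarised as an S(10) score.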

[2] = tested on: eIF-2-alpha kinase GCN2 (Homo sapiens), Q9P2K8 [S808G]; experiment: Binding affinity to wild-type human partial length GCN2 kinase domain 2 (R585 to T1018 residues) S808G mutant expressed in bacterial expression system assessed as residual binding level at 1 uM by Kinomescan method relative to control
EOL1 [3] = experiment: Antitumor activity against human EOL-1 cells xenografted in nu/nu mouse assessed as tumor growth inhibition at 25 mg/kg/day, ip; format: functional; settings: read-out: TGI
Method in brief: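 Female nu/nu mice (6 weeks) given subcutaneous right-flank injection of 5 million EOL-1 cells in PBS/Matrigel 1:1. At 200–400 mm3 tumors, randomized to groups of 6 and dosed daily i.p. for 14 days at 25, 50 or 100 mg/kg/d in 0.5% methylcellulose/0.4% Tween80. Tumor volume = W²×L/2, measured daily.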

[4] = target: Serine/threonine-protein kinase Nek1 (Homo sapiens) (UniProt Q96PY6); experiment: Binding affinity to wild-type human partial length NEK1 (M1 to K278 residues) expressed in bacterial expression system assessed as residual binding level at 1 uM by Kinomescan method relative to control
NCI-H1703 = experiment: Induction of apoptosis in human NCI-H1703 cells assessed as cleaved caspase3 expression level at 0.3 to 10 uM after 72 hrs by Western blot analysis; format: functional, cell-based
Method in brief: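 Cells exposed to compound or DMSO for the stated periods, then lysed and immunoblotted for PARP and caspase-3 cleavage, with β-actin as loading control. NCI-H1703 stimulation used PDGF AA at 100 ng/mL.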

[5] = target: Casein kinase I isoform alpha (Homo sapiens) (UniProt P48729); experiment: Binding affinity to wild-type human partial length CSNK1A1 (M1 to L450 residues) expressed in mammalian expression system assessed as residual binding level at 1 uM by Kinomescan method relative to control
Method in brief: (§2)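 Kinome-wide competition binding screen against a panel of 468 purified kinases/mutants, with the test compound at a single concentration of 1 μM. Read-out is the relative binding activity of each kinase in the presence of compound.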

[6] = tested on: Phosphatidylinositol 4,5-bisphosphate 3-kinase catalytic subunit alpha isoform (Homo sapiens), P42336 [I800L]; experiment: Binding affinity to human partial length PIK3CA I800L mutant (R108 to N1068 residues) expressed in mammalian expression system assessed as residual binding level at 1 uM by Kinomescan method relative to control; method in brief: as §1
[7] = target: Phosphatidylinositol 4-phosphate 5-kinase type-1 gamma (Homo sapiens) (UniProt O60331); experiment: Binding affinity to wild-type human partial length PIP5K1C (M1 to T668 residues) expressed in mammalian expression system assessed as residual binding level at 1 uM by Kinomescan method relative to control
Method in brief: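 KINOMEscan competition binding against a panel of 468 purified kinases/mutants, compound tested at 1 μM; readout is relative binding activity versus control.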

[8] = target: Cyclin-dependent kinase-like 3 (Homo sapiens) (UniProt Q8IVW4); experiment: Binding affinity to wild-type human partial length CDKL3 (M1 to D327 residues) expressed in bacterial expression system assessed as residual binding level at 1 uM by Kinomescan method relative to control; method in brief: as §2
[9] = target: Tyrosine-protein kinase ZAP-70 (Homo sapiens) (UniProt P43403); experiment: Binding affinity to wild-type human partial length ZAP70 (D20 to G299 residues) expressed in mammalian expression system assessed as residual binding level at 1 uM by Kinomescan method relative to control
EOL1 [10] = experiment: Antitumor activity against human EOL-1 cells engrafted in ip dosed NOD-SCID mouse assessed as increase in mouse survival administered 3 weeks post cell inoculation; format: functional, organism-based
Method in brief: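 Daily i.p. dosing started 3 weeks after inoculation at 7.5, 15 or 30 mg/kg/day. Mice monitored daily and euthanized when moribund or at hind-limb paralysis. Bone marrow cells, after red-cell lysis, stained with PE anti-HLA-ABC and counted by flow cytometry.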

[11] = target: Calcium/calmodulin-dependent protein kinase type II subunit delta (Homo sapiens) (UniProt Q13557); experiment: Binding affinity to wild-type human partial length CAMK2D (M1 to E329 residues) expressed in bacterial expression system assessed as residual binding level at 1 uM by Kinomescan method relative to control
[12] = target: Inhibitor of nuclear factor kappa-B kinase subunit beta (Homo sapiens) (UniProt O14920); experiment: Binding affinity to wild-type human full length IKK-beta (M1 to S756 residues) expressed in mammalian expression system assessed as residual binding level at 1 uM by Kinomescan method relative to control
Method in brief: (§3)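 Single-concentration (1 μM) competition-binding screen run by KINOMEscan against a panel of 468 purified kinases and mutants. The read-out is the relative binding activity of the test compound to each kinase.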

[13] = target: Testis-specific serine/threonine-protein kinase 3 (Homo sapiens) (UniProt Q96PN8); experiment: Binding affinity to wild-type human full length TSSK3 (M1 to T268 residues) expressed in mammalian expression system assessed as residual binding level at 1 uM by Kinomescan method relative to control
Method in brief: (§4)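 Single-concentration KINOMEscan (DiscoverX) binding screen at 1 μM against a panel of 468 purified kinases and mutants. The read-out is binding relative to control.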

[14] = target: Ephrin type-A receptor 2 (Homo sapiens) (UniProt P29317); experiment: Binding affinity to wild-type human partial length EPHA2 (T593 to V891 residues) expressed in bacterial expression system assessed as residual binding level at 1 uM by Kinomescan method relative to control
[15] = target: Serine/threonine-protein kinase DCLK1 (Homo sapiens) (UniProt O15075); experiment: Binding affinity to wild-type human partial length DCAMKL1 (L270 to A662 residues) expressed in mammalian expression system assessed as residual binding level at 1 uM by Kinomescan method relative to control; method in brief: as §2
[16] = target: Tyrosine-protein kinase Blk (Homo sapiens) (UniProt P51451); experiment: Binding affinity to wild-type human partial length BLK (G211 to L503 residues) expressed in bacterial expression system assessed as residual binding level at 1 uM by Kinomescan method relative to control; method in brief: as §4
[17] = target: LIM domain kinase 2 (Homo sapiens) (UniProt P53671); experiment: Binding affinity to wild-type human full length LIMK2 (M1 to P638 residues) expressed in bacterial expression system assessed as residual binding level at 1 uM by Kinomescan method relative to control; method in brief: as §3
[18] = target: MAP kinase-interacting serine/threonine-protein kinase 2 (Homo sapiens) (UniProt Q9HBH9); experiment: Binding affinity to wild-type human partial length MKNK2 (G63 to S388 residues) expressed in mammalian expression system assessed as residual binding level at 1 uM by Kinomescan method relative to control
Chain of MAP kinase-interacting serine/threonine-protein kinase 2 (Homo sapiens) (Q9HBH9 whole entry, looked up, the tested form may be a part): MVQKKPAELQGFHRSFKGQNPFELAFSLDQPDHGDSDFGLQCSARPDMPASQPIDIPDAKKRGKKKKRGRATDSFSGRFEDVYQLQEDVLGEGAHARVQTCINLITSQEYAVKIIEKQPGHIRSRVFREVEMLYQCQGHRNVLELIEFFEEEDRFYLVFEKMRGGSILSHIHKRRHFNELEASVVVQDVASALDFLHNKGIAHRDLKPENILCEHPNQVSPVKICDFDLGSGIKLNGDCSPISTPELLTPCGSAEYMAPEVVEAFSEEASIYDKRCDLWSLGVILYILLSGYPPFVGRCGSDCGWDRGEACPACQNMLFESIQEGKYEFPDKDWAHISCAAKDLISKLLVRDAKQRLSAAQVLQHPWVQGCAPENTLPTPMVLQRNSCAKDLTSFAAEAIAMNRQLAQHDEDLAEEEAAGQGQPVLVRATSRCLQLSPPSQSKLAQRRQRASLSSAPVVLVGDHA

Chain of Serine/threonine-protein kinase DCLK1 (Homo sapiens) (O15075 whole entry, the tested form may be a part): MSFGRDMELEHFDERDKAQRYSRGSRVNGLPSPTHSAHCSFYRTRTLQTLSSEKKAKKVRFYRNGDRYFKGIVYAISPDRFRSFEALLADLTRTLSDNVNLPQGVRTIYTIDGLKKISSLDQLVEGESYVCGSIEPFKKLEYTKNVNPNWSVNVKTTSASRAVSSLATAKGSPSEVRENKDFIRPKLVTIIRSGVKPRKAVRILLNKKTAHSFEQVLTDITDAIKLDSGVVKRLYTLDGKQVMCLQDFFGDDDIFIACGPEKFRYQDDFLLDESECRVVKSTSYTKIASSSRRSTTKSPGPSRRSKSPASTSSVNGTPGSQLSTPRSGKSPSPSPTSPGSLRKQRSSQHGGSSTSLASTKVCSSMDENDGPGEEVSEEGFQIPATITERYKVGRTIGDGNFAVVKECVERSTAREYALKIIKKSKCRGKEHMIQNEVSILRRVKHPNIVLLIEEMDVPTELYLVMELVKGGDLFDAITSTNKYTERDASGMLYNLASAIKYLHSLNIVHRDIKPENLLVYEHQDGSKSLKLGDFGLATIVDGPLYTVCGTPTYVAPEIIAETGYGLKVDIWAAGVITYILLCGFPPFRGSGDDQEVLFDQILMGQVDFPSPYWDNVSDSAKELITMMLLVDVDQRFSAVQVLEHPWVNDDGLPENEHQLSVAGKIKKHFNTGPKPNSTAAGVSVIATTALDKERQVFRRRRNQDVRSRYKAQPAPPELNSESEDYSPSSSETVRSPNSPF
Chain of LIM domain kinase 2 (Homo sapiens) (P53671 whole entry, looked up, the tested form may be a part): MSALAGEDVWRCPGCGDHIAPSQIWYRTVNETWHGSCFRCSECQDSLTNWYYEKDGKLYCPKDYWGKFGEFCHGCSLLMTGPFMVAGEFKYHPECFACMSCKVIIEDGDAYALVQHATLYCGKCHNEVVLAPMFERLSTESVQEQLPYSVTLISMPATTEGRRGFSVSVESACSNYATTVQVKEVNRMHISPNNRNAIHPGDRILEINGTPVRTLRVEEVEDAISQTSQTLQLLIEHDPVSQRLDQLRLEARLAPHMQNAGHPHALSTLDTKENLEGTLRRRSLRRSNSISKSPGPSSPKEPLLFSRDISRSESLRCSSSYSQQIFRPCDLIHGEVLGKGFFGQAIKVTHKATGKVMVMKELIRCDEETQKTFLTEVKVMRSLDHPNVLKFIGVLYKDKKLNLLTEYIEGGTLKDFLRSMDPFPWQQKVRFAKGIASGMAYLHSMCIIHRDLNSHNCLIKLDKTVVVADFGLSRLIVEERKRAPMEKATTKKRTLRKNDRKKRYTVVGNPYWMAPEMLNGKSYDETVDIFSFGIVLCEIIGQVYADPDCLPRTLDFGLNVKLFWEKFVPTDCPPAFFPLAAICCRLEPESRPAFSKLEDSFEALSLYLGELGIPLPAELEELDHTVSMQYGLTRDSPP
Chain of Cyclin-dependent kinase-like 3 (Homo sapiens) (Q8IVW4 whole entry, looked up, the tested form may be a part): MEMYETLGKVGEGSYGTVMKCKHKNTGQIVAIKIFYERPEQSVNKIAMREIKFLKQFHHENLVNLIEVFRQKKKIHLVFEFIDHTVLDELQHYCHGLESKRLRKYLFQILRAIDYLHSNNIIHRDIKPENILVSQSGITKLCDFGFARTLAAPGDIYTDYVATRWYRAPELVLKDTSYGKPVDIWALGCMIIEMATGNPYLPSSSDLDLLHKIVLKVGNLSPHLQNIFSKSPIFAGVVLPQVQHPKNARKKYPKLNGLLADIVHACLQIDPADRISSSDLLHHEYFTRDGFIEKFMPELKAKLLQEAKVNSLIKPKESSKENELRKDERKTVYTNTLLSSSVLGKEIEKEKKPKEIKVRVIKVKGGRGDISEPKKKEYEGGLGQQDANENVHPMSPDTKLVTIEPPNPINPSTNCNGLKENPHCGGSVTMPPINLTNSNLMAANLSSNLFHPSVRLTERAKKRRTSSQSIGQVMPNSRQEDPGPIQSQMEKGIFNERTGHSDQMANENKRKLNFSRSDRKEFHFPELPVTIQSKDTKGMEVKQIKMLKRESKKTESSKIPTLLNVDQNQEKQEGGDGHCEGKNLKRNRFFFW
Chain of Ephrin type-A receptor 2 (Homo sapiens) (P29317 whole entry, the tested form may be a part): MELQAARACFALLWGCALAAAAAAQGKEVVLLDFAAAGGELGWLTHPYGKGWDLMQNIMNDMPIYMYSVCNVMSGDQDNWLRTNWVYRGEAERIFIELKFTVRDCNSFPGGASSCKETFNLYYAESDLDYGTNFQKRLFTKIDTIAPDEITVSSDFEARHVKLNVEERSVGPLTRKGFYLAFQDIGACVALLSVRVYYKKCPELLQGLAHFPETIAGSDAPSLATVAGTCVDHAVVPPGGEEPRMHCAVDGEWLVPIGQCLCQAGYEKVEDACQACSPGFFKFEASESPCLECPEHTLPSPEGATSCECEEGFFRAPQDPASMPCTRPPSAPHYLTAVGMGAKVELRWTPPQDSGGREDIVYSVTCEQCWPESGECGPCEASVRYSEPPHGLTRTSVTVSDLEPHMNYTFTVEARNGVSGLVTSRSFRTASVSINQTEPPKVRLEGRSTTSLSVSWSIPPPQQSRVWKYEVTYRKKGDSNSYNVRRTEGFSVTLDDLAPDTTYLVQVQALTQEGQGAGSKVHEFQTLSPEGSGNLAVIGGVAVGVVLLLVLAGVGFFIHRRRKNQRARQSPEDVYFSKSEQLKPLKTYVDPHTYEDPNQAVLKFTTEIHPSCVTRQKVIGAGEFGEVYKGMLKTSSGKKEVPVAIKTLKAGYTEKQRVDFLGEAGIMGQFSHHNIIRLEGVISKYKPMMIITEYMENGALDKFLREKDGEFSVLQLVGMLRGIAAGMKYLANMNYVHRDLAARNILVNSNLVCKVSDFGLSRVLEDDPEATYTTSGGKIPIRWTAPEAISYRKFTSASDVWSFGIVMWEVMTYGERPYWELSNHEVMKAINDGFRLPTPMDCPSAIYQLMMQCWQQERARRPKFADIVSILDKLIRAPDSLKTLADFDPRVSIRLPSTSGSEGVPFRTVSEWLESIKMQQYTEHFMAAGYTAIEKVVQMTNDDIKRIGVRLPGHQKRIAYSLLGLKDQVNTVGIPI
Chain of Testis-specific serine/threonine-protein kinase 3 (Homo sapiens) (Q96PN8 whole entry, the tested form may be a part): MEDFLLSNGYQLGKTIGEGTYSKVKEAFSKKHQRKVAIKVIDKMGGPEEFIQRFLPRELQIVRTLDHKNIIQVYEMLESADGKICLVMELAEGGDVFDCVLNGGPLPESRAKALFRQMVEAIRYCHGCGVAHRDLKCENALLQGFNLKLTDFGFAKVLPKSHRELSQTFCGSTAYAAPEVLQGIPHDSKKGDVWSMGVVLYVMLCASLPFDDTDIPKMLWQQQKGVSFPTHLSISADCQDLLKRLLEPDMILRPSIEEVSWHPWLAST
Chain of Tyrosine-protein kinase ZAP-70 (Homo sapiens) (P43403 whole entry, the tested form may be a part): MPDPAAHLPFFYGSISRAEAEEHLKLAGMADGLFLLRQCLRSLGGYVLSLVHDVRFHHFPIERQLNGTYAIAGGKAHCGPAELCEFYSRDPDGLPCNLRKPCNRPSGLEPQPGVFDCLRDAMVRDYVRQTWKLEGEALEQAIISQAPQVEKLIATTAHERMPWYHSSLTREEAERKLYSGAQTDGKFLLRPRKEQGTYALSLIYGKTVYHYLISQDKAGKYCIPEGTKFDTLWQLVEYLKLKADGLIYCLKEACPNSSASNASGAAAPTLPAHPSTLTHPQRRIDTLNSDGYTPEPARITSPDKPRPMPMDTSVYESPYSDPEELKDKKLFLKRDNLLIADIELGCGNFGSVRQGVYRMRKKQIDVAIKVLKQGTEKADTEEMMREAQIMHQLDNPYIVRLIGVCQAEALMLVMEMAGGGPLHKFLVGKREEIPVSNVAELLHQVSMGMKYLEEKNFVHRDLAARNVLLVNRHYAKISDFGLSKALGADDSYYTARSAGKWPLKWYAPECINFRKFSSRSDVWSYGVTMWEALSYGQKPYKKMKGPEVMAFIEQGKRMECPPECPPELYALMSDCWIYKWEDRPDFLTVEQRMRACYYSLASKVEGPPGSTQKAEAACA
Chain of Casein kinase I isoform alpha (Homo sapiens) (P48729 2-337 limits assumed): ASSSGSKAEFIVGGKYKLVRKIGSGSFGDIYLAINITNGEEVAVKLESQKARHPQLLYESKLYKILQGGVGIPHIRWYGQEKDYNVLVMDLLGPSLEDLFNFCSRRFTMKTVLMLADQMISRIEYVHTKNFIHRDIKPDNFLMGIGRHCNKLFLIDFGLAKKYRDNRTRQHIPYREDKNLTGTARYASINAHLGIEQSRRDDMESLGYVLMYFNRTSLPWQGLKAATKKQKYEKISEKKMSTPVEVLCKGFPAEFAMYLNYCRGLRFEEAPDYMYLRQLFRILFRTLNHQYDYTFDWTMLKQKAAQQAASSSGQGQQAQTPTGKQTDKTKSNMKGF

## Cc1ccc(NC(=O)c2ccc(CN(CCN(C)C)C(=O)c3cccnc3)cc2)cc1Nc1nccc(-c2cccnc2)n1
[1]
  Activity: 96%
[2]
  Activity: 71%
EOL1 [3]
  inhibition in vivo at 25 mg/kg/day: 71.5%
[4]
  Activity: 100%
NCI-H1703
  Activity: inactive
[5]
  Activity: 87%
[6]
  Activity: 79%
[7]
  Activity: 83%
[8]
  Activity: 91%
[9]
  Activity: 100%
EOL1 [10]
  Activity: Dose-dependent effect
[11]
  Activity: 100%
[12]
  Activity: 96%
[13]
  Activity: 100%
[14]
  Activity: 100%
[15]
  Activity: 78%
[16]
  Activity: 95%
[17]
  Activity: 100%
[18]
  Activity: 100%
